Several values for one entry are separate records, joined by “and”; a condition that tells them apart may be missing. Equal entries are not always repeated. Some results are limits rather than exact numbers.

The test system of one data set is L1210. The experiment in a line: In vitro inhibitory activity against murine L1210 leukemia. The data set is classed as functional, cell-based. As to conditions: Mus musculus. A digest of the protocol:
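Mouse L1210 leukemia cells were grown in RPMI 1640 with 5% fetal calf serum, penicillin and streptomycin, at 37 °C in 5% CO2. Cells were seeded at 5×10^4 cells/mL and exposed to four concentrations of compound dissolved in 50% ethanol.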

Data set [1] relates to Mus musculus. The experiment in a line: Antineoplastic activity was evaluated in vivo against murine leukemia P388 (i.p./i.p.; days 1-5) and optimum dose was reported. The data set is classed as functional. In outline: (§1)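 BDF1 mice given 10^6 P388 lymphocytic leukemia cells ip on day 0, then treated ip on days 1-5 following NCI protocols. Full dose-response runs spanned ineffective to clearly toxic doses. Mean survival time was taken per group of eight mice and expressed as % T/C. The optimal dose is the one giving the highest T/C.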

For data set [2], the system named is Mus musculus. The experiment in a line: In vivo % T/C activity was measured against P388 leukemia; 155. The data set is classed as functional. A digest of the protocol:
as §1

Data set [3] deals with Mus musculus. The experiment in a line: In vivo % T/C activity was measured against P388 leukemia;250. The data set is classed as functional. In outline:
as §1

Data set [4] can be described thus: Toxicity in CDF1 male mice following a single intraperitoneal administration. Type of data set: organism-based. As to conditions: CDF1, mouse, in vivo, ip. In outline: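 Acute toxicity after one ip dose in male CDF1 mice. The read-out is the LD50, given as preliminary estimates that are either a dose range or a bound in mg/kg.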
Data set [5] concerns Mus musculus. The experiment in a line: In vivo % T/C activity was measured against P388 leukemia. The data set is classed as functional. A digest of the protocol: as §1
The test system of data set [6] is Mus musculus. Kind of data set: Antineoplastic activity was evaluated in vivo against murine leukemia P388 (i.p./i.p.; days 1-5) and optimum dose was reported;120. The data set is classed as functional. A digest of the protocol: as §1
Data set [7] concerns Mus musculus. The experiment in a line: In vivo % T/C activity was measured against P388 leukemia; 290. Type of data set: functional. A digest of the protocol: as §1
For data set [8], the system named is Mus musculus. Kind of data set: In vivo % T/C activity was measured against P388 leukemia; 210. The data set is classed as functional. In outline: as §1

In the case of `CCN(CC)CCCNc1ccc2ncn3c4ccc(OC)cc4c(=O)c1c23`, the IC50 in the data set with L1210 was 1.1 µg/mL and 2.5 µM. In the data set with Mus musculus [1], this molecule displayed an Optimal dose of 150 mg kg-1 injection-1.

With `COc1ccc2c(c1)c(=O)c1c(NCCCN(C)C)ccc3nc(C)n2c31`, the IC50 in the data set on L1210 is 1.4 µg/mL and 3.2 µM. Further, the Optimal dose in the data set on Mus musculus [1] worked out at 150 mg kg-1 injection-1.

On to `CCN(CC)CCCNc1ccc2nc(C)n3c4ccc(O)cc4c(=O)c1c23`, for which the IC50 in the data set with L1210 was 0.4 µg/mL and 890 nM. In addition, the T/C with Mus musculus [2] was 150%. Also, the Optimal dose with Mus musculus [1] is recorded as 25 mg kg-1 injection-1.

Consider `Cc1nc2ccc(NCCN(C)C)c3c(=O)c4cc(O)ccc4n1c23`, for which the IC50 in the data set with L1210 was 0.06 µg/mL and 135 nM. This molecule also gave a T/C in the data set on Mus musculus [3] of 200%. Moreover, in data set [4], the LD50 was determined as 250 mg/kg. In the data set on Mus musculus [1], this molecule displayed an Optimal dose of 12.5 mg kg-1 injection-1.

Take `CCN(CC)CCNc1ccc2ncn3c4ccc(OC)cc4c(=O)c1c23`: in the data set on L1210, the IC50 was 0.78 µg/mL and 1.8 µM. The molecule also came in with an LD50 in data set [4] of 500 mg/kg. For the same molecule, in the data set with Mus musculus [1], the Optimal dose amounted to 100 mg kg-1 injection-1.

On to `COc1ccc2c(c1)c(=O)c1c(NCCN(C)C)ccc3nc(C)n2c31`, for which the IC50 in the data set with L1210 is 0.34 µg/mL and 770 nM. Besides, in the data set with Mus musculus [1], the Optimal dose is reported as 150 mg kg-1 injection-1.

For the molecule `CCN(CC)CCCNc1ccc2ncn3c4ccc(O)cc4c(=O)c1c23`, the IC50 with L1210 is 0.08 µg/mL and 180 nM. The Optimal dose in the data set with Mus musculus [1] is recorded as 25 mg kg-1 injection-1.

Regarding `COc1ccc2c(c1)c(=O)c1c(NCCN(C)C)ccc3ncn2c31`, the IC50 in the data set on L1210 is 0.65 µg/mL and 1.65 µM. This molecule displayed an Optimal dose in the data set on Mus musculus [1] of 100 mg kg-1 injection-1.

For the molecule `O=C1c2ccccc2C(=O)c2c(NCCNCCO)ccc(NCCNCCO)c21` [AMETANTRONE], the IC50 with L1210 was 1.77 µg/mL and 3.65 µM. This molecule also yielded a T/C in the data set on Mus musculus [5] of 300%. In the data set on Mus musculus [1], this molecule came in with an Optimal dose of 12.5 mg kg-1 injection-1.

On to `CCN(CC)CCNc1ccc2ncn3c4ccc(O)cc4c(=O)c1c23` [C-1311], for which the concentration for half-maximal inhibition (IC50) in the data set on L1210 was 0.013 µg/mL and 31 nM. For the same molecule, in data set [4], the LD50 is greater than 200 mg/kg. This molecule had an Optimal dose in the data set with Mus musculus [1] of 5 mg kg-1 injection-1.

`CCN(CC)CCNc1ccc2nc(C)n3c4ccc(OC)cc4c(=O)c1c23`: the IC50 with L1210 is 0.7 µg/mL and 1.55 µM. In the data set on Mus musculus [6], this molecule displayed an Optimal dose of 150 mg kg-1 injection-1.

Turning to `Cc1nc2ccc(NCCCN(C)C)c3c(=O)c4cc(O)ccc4n1c23`, the IC50 with L1210 is 0.1 µg/mL and 230 nM. The molecule also gave an Optimal dose with Mus musculus [1] of 100 mg kg-1 injection-1.

On to `COc1ccc2c(c1)c(=O)c1c(NCCCN(C)C)ccc3ncn2c31`, for which the IC50 in the data set with L1210 is 3.5 µg/mL and 8.2 µM. This molecule displayed an Optimal dose in the data set on Mus musculus [1] of 150 mg kg-1 injection-1.

On to `CN(C)CCCNc1ccc2ncn3c4ccc(O)cc4c(=O)c1c23`, for which the IC50 in the data set with L1210 is 0.014 µg/mL and 34 nM. This molecule also yielded an Optimal dose in the data set on Mus musculus [1] of 5 mg kg-1 injection-1.

On to `CCN(CC)CCNc1ccc2nc(C)n3c4ccc(O)cc4c(=O)c1c23`, for which the IC50 in the data set with L1210 was 0.11 µg/mL and 250 nM. Besides, the LD50 in [4] was determined as 500 mg/kg. Besides, the T/C with Mus musculus [7] amounted to 280%. The Optimal dose in the data set with Mus musculus [1] is listed as 75 mg kg-1 injection-1.

Consider `CN(C)CCNc1ccc2ncn3c4ccc(O)cc4c(=O)c1c23`, for which the IC50 in the data set on L1210 was 0.02 µg/mL and 48 nM. The T/C with Mus musculus [8] came out at 210%. Also, the Optimal dose in the data set with Mus musculus [1] is 12.5 mg kg-1 injection-1.

In the case of `CCN(CC)CCCNc1ccc2nc(C)n3c4ccc(OC)cc4c(=O)c1c23`, the IC50 with L1210 is 0.7 µg/mL and 1.4 µM. This molecule registered an Optimal dose in the data set on Mus musculus [1] of 150 mg kg-1 injection-1.

The term IC50 denotes the point on the concentration scale where inhibition reaches its midpoint. Read a low IC50 as greater potency. As usually defined, the T/C is the ratio of treated to control. One may read the LD50 as the dose expected to kill half of the subjects tested. A higher LD50 goes with lower toxicity.

For the origin of these results see ChEMBL document CHEMBL1125294, “Chromophore-modified antineoplastic imidazoacridinones. Synthesis and activity against murine leukemias” (J Med Chem, 1992).
